SMILES strings stand for the structures. Activity calls are given as the source filed them.

For data set [1], the system named is Mus musculus. Kind of data set: Antialzheimer activity in mouse harboring CX3CR1-GFP+/- assessed as microglial elimination in brain at 600 ppm administered as chow for 7 days relative to control. In kind it is functional. The note with it: route po, time 7 day.
Data set [2] can be described thus: Volume of distribution at steady state in monkey at 1.35 mg/kg, iv administered as single dose. In kind it is ADME, organism-based, Macaca mulatta. Conditions: rhesus monkey, in vivo, read-out: Vdss.
Data set [3] can be described thus: Effect on Ctsd gene expression in wild type mouse cortex at 1200 ppm administered as rodent chow starting from 1.5 months and measured after 7 months by RNA-Seq analysis (reference value: 110.927 to 117.612 RPKM). In kind it is functional. The note with it: route po, time 5.5 months, 4015 h.
Data set [4] is described as follows: Drug concentration in mouse brain at 300 ppm administered as rodent chow for 14 days. In kind it is ADME, tissue-based. Conditions: route po, time 14 day, read-out: Ct.
Data set [5] has as its target Tyrosine-protein kinase Lyn (Homo sapiens, UniProt P07948). Kind of data set: Inhibition of LYN_B (unknown origin).
The nature of data set [6]: Effect on Dynll1 gene expression in wildtype mouse hippocampus assessed as percent change in Reads Per kilo base per Million mapped reads at 1200 ppm administered as rodent chow starting from 1.5 months and measured after 7 months by RNA-Seq analysis (reference value: 83.247 to 113.338 %). The data set is classed as functional. The note with it: route po, time 5.5 months, 4015 h.

Data set [7] has as its target Ribosomal protein S6 kinase alpha-5 (Homo sapiens, UniProt O75582). Kind of data set: Inhibition of RPS6KA5 (unknown origin).
Data set [8] deals with Fibroblast growth factor receptor 3 (Homo sapiens, UniProt P22607). The data set can be described thus: Inhibition of FGFR3 (unknown origin).
Data set [9] in a line: Effect on Cx3cr1 gene expression in 5XFAD mouse cortex at 1200 ppm administered as rodent chow starting from 1.5 months and measured after 7 months by RNA-Seq analysis (reference value: 15.803 to 19.787). The data set is classed as functional. Conditions: route po, time 5.5 months, 4015 h.
Data set [10] can be described thus: AUC (0 to infinity) in female rat at 1.13 mg/kg, iv administered as single dose. The data set is classed as ADME, organism-based. Conditions: in vivo.
Data set [11] can be described thus: Half-life in mouse at 1.92 mg/kg, iv administered as single dose. In kind it is ADME, organism-based. Conditions: in vivo.
A short description of data set [12]: Effect on Hexb gene expression in wild type mouse hippocampus at 1200 ppm administered as rodent chow starting from 1.5 months and measured after 7 months by RNA-Seq analysis (reference value: 42.233 to 43.921 RPKM). In kind it is functional. Conditions: route po, time 5.5 months, 4015 h.
Data set [13] addresses Mitogen-activated protein kinase 1 (Homo sapiens, UniProt P28482). The data set can be described thus: Inhibition of MAPK1 (unknown origin).
Data set [14] concerns the target Tyrosine-protein kinase ITK/TSK (Homo sapiens, UniProt Q08881). The data set can be described thus: Inhibition of ITK (unknown origin).
In data set [15] the target is Fibroblast growth factor receptor 1 (Homo sapiens, UniProt P11362). The data set can be described thus: Inhibition of FGFR1 (unknown origin).
Data set [16] is described as follows: Effect on Cx3cr1 gene expression in wild type mouse hippocampus at 1200 ppm administered as rodent chow starting from 1.5 months and measured after 7 months by RNA-Seq analysis (reference value: 9.911 to 12.014 RPKM). The data set is classed as functional. Conditions: route po, time 5.5 months, 4015 h.
Data set [17] in a line: Toxicity in wildtype mouse assessed as time to locate platform at 1200 ppm administered as rodent chow for 10 to 24 weeks by Morris water maze test (reference value: 3.195 to 56.218 sec). The note with it: in vivo, po, time 10-24 weeks.
Data set [18] concerns Mus musculus. Kind of data set: Prevention of Dlgap1 gene downregulation in 5XFAD mouse hippocampus at 1200 ppm administered as rodent chow starting from 1.5 months and measured after 7 months by Nanostring analysis. The data set is classed as functional, tissue-based. The note with it: route po, time 5.5 months.
Data set [19] in a line: Effect on C1qa gene expression in wild type mouse thalamus at 1200 ppm administered as rodent chow starting from 1.5 months and measured after 7 months by RNA-Seq analysis (reference value: 19.070 to 32.518). The data set is classed as functional. The note with it: route po, time 5.5 months, 4015 h. The essentials:
(§1)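 WT and 5xFAD mice were treated with 1200 ppm PLX5622 chow or control chow from 1.5 to 7 months of age. Brains were microdissected into cortex, hippocampus and thalamus, and RNA was extracted from tissue powder. Whole-transcriptome RNA-Seq libraries were sequenced, with n = 4 per group per region (48 samples).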

For data set [20], the target named is Eukaryotic elongation factor 2 kinase (Homo sapiens, UniProt O00418). The data set can be described thus: Inhibition of EEF2K (unknown origin).
For data set [21], the target named is PI3-kinase p110-alpha/p85-alpha (Homo sapiens, UniProt P42336). Kind of data set: Inhibition of PIK3CA/PIK3R1 (unknown origin). In kind it is protein-complex assay.
The target in data set [22] is Fibroblast growth factor receptor 2 (Homo sapiens, UniProt P21802). The data set can be described thus: Inhibition of FGFR2 (unknown origin).
Data set [23] relates to Mus musculus. Kind of data set: Antialzheimer activity in 5XFAD mouse assessed as iron reactivity by measuring hemosiderin intensity of prussian blue staining in thalamus at 1200 ppm administered as rodent chow starting from 1.5 months and measured after 7 months by confocal microscopic analysis (reference value: 0.39 to 3.131 a.u.). The data set is classed as functional. Conditions: route po, time 5.5 months, 4015 h. The method in brief:
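Wild-type or 5xFAD mice fed PLX5622 (1200 ppm) in AIN-76A chow from 1.5 months of age, examined in 4- and 7-month-old cohorts. Brain sections stained with a Prussian blue kit per kit instructions to detect iron deposits (microbleeds).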

The nature of data set [24]: Prevention of Nrg3 gene downregulation in 5XFAD mouse hippocampus assessed as percent change in Reads Per kilo base per Million mapped reads at 1200 ppm administered as rodent chow starting from 1.5 months and measured after 7 months by RNA-Seq analysis (reference value: 52.623 to 75.016 %). In kind it is functional. Conditions: route po, time 5.5 months, 4015 h.
For data set [25], the system named is Mus musculus. The data set can be described thus: Antialzheimer activity in 5XFAD mouse assessed as number of entries to perimeter zone at 1200 ppm administered as rodent chow for 10 to 24 weeks by Open field test (reference value: 22 to 55). The data set is classed as functional. Conditions: route po, time 10-24 weeks.
The nature of data set [26]: Effect on C1qa gene expression in wild type mouse hippocampus at 1200 ppm administered as rodent chow starting from 1.5 months and measured after 7 months by RNA-Seq analysis (reference value: 17.148 to 23.051 RPKM). In kind it is functional. Conditions: route po, time 5.5 months, 4015 h. The essentials:
as §1

The nature of data set [27]: Effect on Siglech gene expression in wild type mouse hippocampus at 1200 ppm administered as rodent chow starting from 1.5 months and measured after 7 months by RNA-Seq analysis (reference value: 3.309 to 4.234 RPKM). The data set is classed as functional. Conditions: route po, time 5.5 months, 4015 h.
Data set [28] addresses Serine/threonine-protein kinase PLK2 (Homo sapiens, UniProt Q9NYY3). The data set can be described thus: Inhibition of PLK2 (unknown origin).
For data set [29], the system named is Mus musculus. The data set can be described thus: Effect on APP processing pathway in wildtype mouse assessed as C83 protein signal intensity in cortex at 1200 ppm administered as rodent starting from 1.5 months and measured after 7 months (reference value: 2.769 to 56.642 %). The data set is classed as functional. Conditions: route po, time 5.5 months, 4015 h.

Data set [30] concerns the target MAP/microtubule affinity-regulating kinase 4 (Homo sapiens, UniProt Q96L34). Kind of data set: Inhibition of MARK4 (unknown origin).
Data set [31] deals with Serine/threonine-protein kinase PLK3 (Homo sapiens, UniProt Q9H4B4). Kind of data set: Inhibition of PLK3 (unknown origin).
In data set [32] the target is Ribosomal protein S6 kinase alpha-1 (Homo sapiens, UniProt Q15418). The data set can be described thus: Inhibition of RPS6KA1 (unknown origin).
Data set [33] concerns the target Protein-tyrosine kinase 2-beta (Homo sapiens, UniProt Q14289). Kind of data set: Inhibition of PTK2B (unknown origin).

Sequence of Fibroblast growth factor receptor 1 (P11362 whole entry): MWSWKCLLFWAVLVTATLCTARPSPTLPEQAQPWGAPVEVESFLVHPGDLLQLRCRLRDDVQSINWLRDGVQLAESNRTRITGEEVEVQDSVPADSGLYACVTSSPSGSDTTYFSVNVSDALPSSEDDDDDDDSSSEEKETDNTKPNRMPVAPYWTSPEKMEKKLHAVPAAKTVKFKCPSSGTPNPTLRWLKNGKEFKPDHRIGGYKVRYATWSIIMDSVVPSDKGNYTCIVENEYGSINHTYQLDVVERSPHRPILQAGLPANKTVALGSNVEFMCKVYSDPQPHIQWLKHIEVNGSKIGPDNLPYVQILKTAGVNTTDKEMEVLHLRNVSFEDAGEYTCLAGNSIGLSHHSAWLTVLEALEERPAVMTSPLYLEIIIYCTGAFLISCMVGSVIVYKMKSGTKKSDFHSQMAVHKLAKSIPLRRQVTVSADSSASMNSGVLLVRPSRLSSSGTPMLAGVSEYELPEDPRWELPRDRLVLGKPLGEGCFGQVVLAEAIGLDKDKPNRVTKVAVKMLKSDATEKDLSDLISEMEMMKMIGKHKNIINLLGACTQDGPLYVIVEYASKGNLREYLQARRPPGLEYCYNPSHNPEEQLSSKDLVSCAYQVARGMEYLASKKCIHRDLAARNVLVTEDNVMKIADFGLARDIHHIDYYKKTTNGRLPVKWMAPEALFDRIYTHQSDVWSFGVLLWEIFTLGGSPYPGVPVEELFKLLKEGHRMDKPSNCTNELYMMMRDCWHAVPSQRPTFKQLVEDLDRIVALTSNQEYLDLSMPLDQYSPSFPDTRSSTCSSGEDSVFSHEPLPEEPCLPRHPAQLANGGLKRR
Sequence of Serine/threonine-protein kinase PLK3 (Q9H4B4 whole entry): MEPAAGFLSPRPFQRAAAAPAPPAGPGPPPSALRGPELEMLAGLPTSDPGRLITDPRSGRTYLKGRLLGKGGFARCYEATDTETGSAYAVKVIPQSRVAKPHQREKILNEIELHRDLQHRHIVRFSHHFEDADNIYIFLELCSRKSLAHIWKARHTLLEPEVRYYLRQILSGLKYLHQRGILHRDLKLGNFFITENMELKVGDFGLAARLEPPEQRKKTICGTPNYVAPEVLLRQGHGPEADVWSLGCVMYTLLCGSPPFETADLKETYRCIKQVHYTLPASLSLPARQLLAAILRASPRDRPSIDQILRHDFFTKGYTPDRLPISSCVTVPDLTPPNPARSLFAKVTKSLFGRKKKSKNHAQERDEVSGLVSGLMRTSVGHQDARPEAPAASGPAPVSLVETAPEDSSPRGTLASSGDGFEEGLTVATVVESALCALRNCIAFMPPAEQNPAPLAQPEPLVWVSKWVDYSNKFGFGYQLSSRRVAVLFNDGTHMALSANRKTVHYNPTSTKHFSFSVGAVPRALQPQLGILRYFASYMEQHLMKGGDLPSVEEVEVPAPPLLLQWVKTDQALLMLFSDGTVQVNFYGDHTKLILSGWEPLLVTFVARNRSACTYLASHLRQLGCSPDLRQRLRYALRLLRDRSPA
Sequence of Fibroblast growth factor receptor 3 (P22607 whole entry): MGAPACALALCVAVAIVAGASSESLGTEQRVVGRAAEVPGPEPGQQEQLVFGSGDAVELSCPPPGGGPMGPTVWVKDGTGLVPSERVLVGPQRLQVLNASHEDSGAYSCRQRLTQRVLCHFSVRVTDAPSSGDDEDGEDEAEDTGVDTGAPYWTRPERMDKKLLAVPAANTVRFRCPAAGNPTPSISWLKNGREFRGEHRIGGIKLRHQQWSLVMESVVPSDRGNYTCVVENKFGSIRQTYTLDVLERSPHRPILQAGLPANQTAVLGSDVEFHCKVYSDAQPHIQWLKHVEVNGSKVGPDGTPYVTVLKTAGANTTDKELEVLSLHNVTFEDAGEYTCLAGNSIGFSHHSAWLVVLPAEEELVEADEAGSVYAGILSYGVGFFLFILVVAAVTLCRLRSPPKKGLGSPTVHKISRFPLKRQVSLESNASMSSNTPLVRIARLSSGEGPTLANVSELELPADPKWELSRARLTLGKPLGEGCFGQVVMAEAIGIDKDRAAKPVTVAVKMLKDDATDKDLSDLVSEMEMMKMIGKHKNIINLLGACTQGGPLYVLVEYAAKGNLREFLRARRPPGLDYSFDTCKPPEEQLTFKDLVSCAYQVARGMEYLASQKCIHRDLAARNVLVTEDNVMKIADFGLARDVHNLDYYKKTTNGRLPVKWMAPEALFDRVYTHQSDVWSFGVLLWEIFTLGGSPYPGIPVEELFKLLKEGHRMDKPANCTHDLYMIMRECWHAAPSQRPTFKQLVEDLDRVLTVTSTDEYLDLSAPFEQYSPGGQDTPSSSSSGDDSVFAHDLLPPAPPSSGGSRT
Sequence of Eukaryotic elongation factor 2 kinase (O00418 whole entry): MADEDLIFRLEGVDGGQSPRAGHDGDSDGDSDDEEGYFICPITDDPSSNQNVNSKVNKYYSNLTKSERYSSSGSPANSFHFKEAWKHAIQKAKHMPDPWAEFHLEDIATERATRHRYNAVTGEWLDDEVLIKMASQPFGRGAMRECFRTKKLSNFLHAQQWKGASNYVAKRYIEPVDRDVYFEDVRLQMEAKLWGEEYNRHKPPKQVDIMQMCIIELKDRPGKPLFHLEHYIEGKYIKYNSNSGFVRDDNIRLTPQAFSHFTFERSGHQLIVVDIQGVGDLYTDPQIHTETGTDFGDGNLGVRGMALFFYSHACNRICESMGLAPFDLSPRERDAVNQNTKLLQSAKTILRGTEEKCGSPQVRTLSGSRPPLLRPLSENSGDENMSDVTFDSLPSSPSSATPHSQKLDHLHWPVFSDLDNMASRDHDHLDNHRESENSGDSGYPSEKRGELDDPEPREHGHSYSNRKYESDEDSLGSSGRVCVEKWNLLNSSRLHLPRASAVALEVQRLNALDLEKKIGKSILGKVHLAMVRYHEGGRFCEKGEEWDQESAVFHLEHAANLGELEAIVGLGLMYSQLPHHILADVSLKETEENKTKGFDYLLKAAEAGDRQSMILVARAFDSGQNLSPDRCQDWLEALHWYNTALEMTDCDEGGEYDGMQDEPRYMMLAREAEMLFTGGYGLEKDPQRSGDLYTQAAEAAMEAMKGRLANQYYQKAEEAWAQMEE
Sequence of Ribosomal protein S6 kinase alpha-5 (O75582 whole entry): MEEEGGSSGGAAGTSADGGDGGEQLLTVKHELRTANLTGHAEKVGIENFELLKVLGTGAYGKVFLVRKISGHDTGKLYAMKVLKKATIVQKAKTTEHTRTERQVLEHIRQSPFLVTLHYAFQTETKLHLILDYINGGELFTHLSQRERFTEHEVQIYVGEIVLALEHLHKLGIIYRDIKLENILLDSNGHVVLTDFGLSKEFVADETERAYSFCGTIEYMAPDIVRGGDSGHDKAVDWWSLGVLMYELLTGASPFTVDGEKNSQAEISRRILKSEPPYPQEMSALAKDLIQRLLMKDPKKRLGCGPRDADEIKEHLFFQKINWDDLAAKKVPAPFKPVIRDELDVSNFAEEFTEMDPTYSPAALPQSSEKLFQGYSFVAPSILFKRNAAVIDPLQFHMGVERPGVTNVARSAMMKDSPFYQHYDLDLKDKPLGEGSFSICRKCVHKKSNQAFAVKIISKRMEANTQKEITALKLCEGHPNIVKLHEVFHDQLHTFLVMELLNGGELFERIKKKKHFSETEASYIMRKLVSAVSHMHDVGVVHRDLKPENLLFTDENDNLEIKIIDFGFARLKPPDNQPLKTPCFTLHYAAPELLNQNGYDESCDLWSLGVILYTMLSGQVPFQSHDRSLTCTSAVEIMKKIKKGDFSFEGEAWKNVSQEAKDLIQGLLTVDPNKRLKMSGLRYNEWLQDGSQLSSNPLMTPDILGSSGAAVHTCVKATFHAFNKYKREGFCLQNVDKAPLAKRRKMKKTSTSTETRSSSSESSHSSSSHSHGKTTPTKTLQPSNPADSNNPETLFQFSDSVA
Sequence of Tyrosine-protein kinase Lyn (P07948 whole entry): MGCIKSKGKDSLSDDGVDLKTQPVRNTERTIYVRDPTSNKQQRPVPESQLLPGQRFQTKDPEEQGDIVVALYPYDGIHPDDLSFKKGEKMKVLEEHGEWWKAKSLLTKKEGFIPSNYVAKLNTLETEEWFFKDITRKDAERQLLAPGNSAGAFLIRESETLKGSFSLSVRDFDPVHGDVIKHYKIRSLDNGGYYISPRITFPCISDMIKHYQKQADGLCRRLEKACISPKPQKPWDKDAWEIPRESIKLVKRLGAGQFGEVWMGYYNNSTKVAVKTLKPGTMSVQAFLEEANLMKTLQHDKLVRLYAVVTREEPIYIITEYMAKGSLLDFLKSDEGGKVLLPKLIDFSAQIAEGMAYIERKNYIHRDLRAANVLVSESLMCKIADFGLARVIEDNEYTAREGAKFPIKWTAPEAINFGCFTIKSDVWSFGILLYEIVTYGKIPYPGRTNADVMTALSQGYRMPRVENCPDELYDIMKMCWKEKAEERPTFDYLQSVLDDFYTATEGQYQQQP
Sequence of Ribosomal protein S6 kinase alpha-1 (Q15418 whole entry): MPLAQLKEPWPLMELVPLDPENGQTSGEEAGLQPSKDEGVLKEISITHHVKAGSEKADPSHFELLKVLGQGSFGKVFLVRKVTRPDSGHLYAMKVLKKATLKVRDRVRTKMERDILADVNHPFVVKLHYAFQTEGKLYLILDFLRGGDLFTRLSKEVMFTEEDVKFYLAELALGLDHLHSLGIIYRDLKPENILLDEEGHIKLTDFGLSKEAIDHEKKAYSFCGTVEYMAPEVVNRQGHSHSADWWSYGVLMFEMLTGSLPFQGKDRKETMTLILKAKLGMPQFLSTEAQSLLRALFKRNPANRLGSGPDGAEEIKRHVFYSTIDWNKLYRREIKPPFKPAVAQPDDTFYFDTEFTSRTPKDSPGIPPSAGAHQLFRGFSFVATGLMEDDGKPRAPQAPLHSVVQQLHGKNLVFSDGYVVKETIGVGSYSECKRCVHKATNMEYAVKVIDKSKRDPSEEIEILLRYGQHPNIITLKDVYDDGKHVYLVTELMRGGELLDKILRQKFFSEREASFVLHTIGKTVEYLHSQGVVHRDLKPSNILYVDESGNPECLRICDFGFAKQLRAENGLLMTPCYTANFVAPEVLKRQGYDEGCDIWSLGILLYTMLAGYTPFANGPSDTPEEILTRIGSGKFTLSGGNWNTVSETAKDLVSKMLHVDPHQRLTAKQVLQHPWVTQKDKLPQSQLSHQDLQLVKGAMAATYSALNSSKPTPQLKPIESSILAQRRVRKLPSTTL

On to `FC(F)(F)c1ccc(CNc2ccc(Cc3c[nH]c4ncc(Cl)cc34)cn2)cn1` [PEXIDARTINIB], for which, in the data set on Mus musculus [1], the Activity is on record as over 99%.

In the case of `COc1ncc(F)cc1CNc1ccc(Cc2c[nH]c3ncc(C)cc23)c(F)n1` [PLX-5622], in data set [2], the Vd came to 1.6 L/kg. Moreover, the Activity amounted to 76.394 RPKM in [3]; 101.141% in data set [6]; 0.341 RPKM in data set [9]; 10.009 RPKM in data set [12]; 0.074 RPKM in data set [16]; 0 RPKM in data set [19]. For the same compound, the Activity in data set [24] is 86.32%; in the data set on Mus musculus [25], 7; in data set [26], 0.17 RPKM; in [27] it was 0 RPKM; with Mus musculus [29], 9.38%. For the same compound, the concentration at 336 h in [4] amounted to 963 ng/mL. The IC50 in data set [5], in data set [7], in data set [8], in [13], in data set [14] and in [15] was over 1 µM each time. Also, the IC50 in data set [20], in data set [21], in data set [22], in [28], in data set [30] and in [31] was over 1 µM each time. The 50% inhibitory concentration (IC50) in data set [32] and in [33] was over 1 µM in each case. The AUC(0-inf) (as a rule, total exposure, with the tail of the curve extrapolated) in data set [10] came to 5110 ng·h/mL. Further, the half-life – broadly, the time needed for the level to fall by half in the phase considered – in data set [11] is 2.6 h. Besides, in data set [17], the Time amounted to 6.755 s. For the same compound, the outcome with Mus musculus [18] was Active. Also, in the data set on Mus musculus [23], the Flu intensity was found to be 0.1 a.u.
